Assay results pooled from the literature.
Lines come from different studies, so protocols differ.
Target: Glycogen synthase kinase-3 alpha (GSK3A, Homo sapiens, UniProt P49840)

With `O=C(c1ccc(Nc2ncc(Cl)c(-c3cc4ccccc4s3)n2)cc1)N1CCC(N2CCCC2)CC1` the remaining binding was 11% (binding; competition with immobilised ligand; 1 µM).
`CN(CCCC(F)(F)F)c1nccc(-c2cnn3ncccc23)n1` has a remaining binding of 100% (binding; 1 µM).
The remaining binding of `C[C@H](NC(=O)c1cnc2n1[C@](C)(Cc1ccc(C#N)cc1)C(=O)N2c1cc(Cl)c(F)c(Cl)c1)C(=O)NC1(c2ccccn2)CC1` is reported as 100% (cell-free assay; competition with immobilised ligand; 1 µM).
`F[C@@H]1CCN(c2nccc(-c3cnn4ncccc34)n2)C1` gave a remaining binding of 100% (binding; 1 µM).
`CNC(=O)[C@@H]1CC[C@@H](n2c(-c3ccc4cnccc4c3)nc3ccc(C(=O)NCc4cccc(C(N)=O)c4)cc32)C1` gave a remaining binding of 85% (binding; competition with immobilised ligand; 1 µM).
With `c1cnn2ncc(-c3ccnc(N4CCC45COC5)n3)c2c1` the remaining binding was 100% (binding; 1 µM).
`O=C(NCc1ncc(C(F)(F)F)cc1Cl)c1ccc2c(c1)C1(CCS(=O)(=O)CC1)[C@H](C1CC1)N2S(=O)(=O)c1ccc(F)cc1` has a remaining binding of 100% (cell-free assay; competition with immobilised ligand; 1 µM).
`CCN1CCN(Cc2ccc(C(=O)Nc3ccc(C)c(Oc4ccc5c(c4)CC(=O)N5)c3)cc2C(F)(F)F)CC1` gave a remaining binding of 100% (binding; competition with immobilised ligand; 1 µM).
The remaining binding of `O=C(NCCCN1CCOCC1)c1ccc(Nc2nccc(-c3cc4ccccc4s3)n2)cc1` is reported as 92% (binding; competition with immobilised ligand; 1 µM).
With `O=C(Nc1c[nH]nc1C(=O)NC1CCNCC1)c1cc(F)cc(F)c1` the remaining binding was 14% (binding; competition with immobilised ligand; 1 µM).
`O=C(Nc1cccnn1)N1CCC(=Cc2cccc(Oc3ccc(C(F)(F)F)cn3)c2)CC1` gave a remaining binding of 100% (cell-free assay; competition with immobilised ligand; 1 µM).
`N[C@@H]1CCN(c2nccc(-c3cnn4ncccc34)n2)C1` gave a remaining binding of 100% (binding; 1 µM).
With `Cc1cnc(Nc2ccc(C(=O)N3CCC(N4CCCC4)CC3)cc2)nc1-c1cc2ccccc2s1` the remaining binding was 43% (binding; competition with immobilised ligand; 1 µM).
For `Cn1nc(C(=O)NCc2ccc(C(=O)O)cc2)cc1-c1ccc2[nH]ccc2c1`, the remaining binding was 61% (cell-free assay; competition with immobilised ligand; 0.1 µM).
`c1cncc(-c2cccc(Nc3nccc(NC4CCCCC4)n3)c2)c1` has a remaining binding of 65% (binding; competition with immobilised ligand; 10 µM).
`O=C(NC[C@@H]1[C@H]2CN(C(=O)OCc3cc(C(F)(F)F)cc(C(F)(F)F)c3)C[C@@H]12)c1ccc2[nH]nnc2c1` gave a remaining binding of 99% (cell-free assay; competition with immobilised ligand; 1 µM).
For `FC(F)(F)Oc1cccc(-c2cnc3ccc(-c4ccncc4)nn23)c1`, the remaining binding was 44% (cell-free assay; competition with immobilised ligand; 5 µM).
`C[C@H]1CCN(c2nccc(-c3cnn4ncccc34)n2)C1` has a remaining binding of 85% (binding; 1 µM).
The remaining binding of `C=CC(=O)N1CCC(C(=O)NCC(=O)N2CCN(c3nc(-c4cnc(N)nc4C(F)F)nc(N4CCOCC4)n3)CC2)CC1` is reported as 92% (binding; competition with immobilised ligand; 1 µM).
For `CN1CCN(c2cnc3c(C4CCN(C(=O)c5ccc(OC(F)(F)F)cc5N)CC4)ncnc3c2)CC1`, the remaining binding was 100% (cell-free assay; competition with immobilised ligand; 1 µM).
`COc1ncc2cc3ccccc3nc2c1C#N` gave a remaining binding of 94% (cell-free assay; competition with immobilised ligand; 5 µM).
